Converted amounts (≈) assume the structure as drawn.
Experiments:
Enterococcus faecium [1] = assay: Antibacterial activity against vancomycin-resistant Enterococcus faecium ATCC 51559 after 24 hrs by broth microdilution assay; format: functional
Method in brief: (§1)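 MIC by broth microdilution. Cultures were grown 6 h to ~10^9 cfu/mL, then diluted to 10^5 cfu/mL. Media: yeast-dextrose broth for MRSA, BHI for VRE, and beef extract/peptone nutrient broth for K. pneumoniae. Compounds were serially diluted in water, 50 µL added to 150 µL cells, and incubated 24 h at 37 °C. OD600 triplicates were sigmoid-fitted; MIC is the point where OD equals the no-bacteria control. Mean ± SEM of ≥2 experiments.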

[2] = Hemolytic activity in human erythrocytes after 1 hr by spectrophotometric analysis; format: ADME, cell-based, Erythrocyte
Method in brief: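 Heparinized fresh human erythrocytes at 5 vol% in PBS pH 7.4 were mixed 3:1 with serially diluted compound and held 1 h at 37 °C. Plates were centrifuged and supernatant A540 read. Hemolysis was scaled between an untreated control and a Triton X-100 (100% lysis) control. HC50 is the mean of at least two independent triplicate experiments.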

Pseudomonas aeruginosa = assay: Antibacterial activity against drug-sensitive Pseudomonas aeruginosa ATCC 4676 after 24 hrs by broth microdilution assay; format: functional
Method in brief: (§2)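 Bacteria grown 6 h to ~10^9 cfu/mL and diluted to 10^5 cfu/mL in nutrient media. Growth media were LB (E. coli), yeast-dextrose broth (S. aureus, P. aeruginosa) and BHI (E. faecium). Compound was serially diluted in water and added 1:3 to bacteria, then incubated 37 °C for 24 h with OD600 read-out. Triplicate ODs were sigmoid-fitted; MIC was taken where OD matched the no-bacteria control. At least two independent experiments.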

Escherichia coli [3] = assay: Antibacterial activity against drug-sensitive Escherichia coli MTCC 443 after 24 hrs by broth microdilution assay; format: functional; method in brief: as §2
[4] = Retention time of the compound by HPLC analysis; format: physicochemical
Klebsiella pneumoniae = assay: Antibacterial activity against beta-lactam-resistant Klebsiella pneumoniae ATCC 700603 after 24 hrs by broth microdilution assay; format: functional; method in brief: as §1
Enterococcus faecium [5] = assay: Antibacterial activity against drug-sensitive Enterococcus faecium ATCC 19634 after 24 hrs by broth microdilution assay; format: functional; method in brief: as §2
Staphylococcus aureus [6] = assay: Antibacterial activity against methicillin-resistant Staphylococcus aureus ATCC 33591 after 24 hrs by broth microdilution assay; format: functional; method in brief: as §1
Staphylococcus aureus [7] = assay: Antibacterial activity against drug-sensitive Staphylococcus aureus MTCC 737 after 24 hrs by broth microdilution assay; format: functional; method in brief: as §2
Escherichia coli [8] = assay: Ratio of MSI-78 MIC to compound MIC for Escherichia coli; format: functional

Molecule | MIC (Enterococcus faecium [1]; ATCC 51559, 24 h) [µg/mL] | HC50 at 1 h [2] [µg/mL] | MIC (Pseudomonas aeruginosa; ATCC 4676, 24 h) [µg/mL] | MIC (Escherichia coli [3]; MTCC 443, 24 h) [µg/mL] | Retention_time [4] [min] | MIC (Klebsiella pneumoniae; ATCC 700603, 24 h) [µg/mL] | MIC (Enterococcus faecium [5]; ATCC 19634, 24 h) [µg/mL] | MIC (Staphylococcus aureus [6]; ATCC 33591, 24 h) [µg/mL] | MIC (Staphylococcus aureus [7]; MTCC 737, 24 h) [µg/mL] | Ratio (Escherichia coli [8]) | MIC (Enterococcus faecium [1]) [µg/mL] | MIC (Pseudomonas aeruginosa) [µg/mL] | MIC (Escherichia coli [3]) [µg/mL] | MIC (Klebsiella pneumoniae) [µg/mL] | MIC (Enterococcus faecium [5]) [µg/mL] | MIC (Staphylococcus aureus [6]) [µg/mL] | MIC (Staphylococcus aureus [7]) [µg/mL]
CCCCCCCCCCN(Cc1cccc2ccccc12)C(=O)[C@@H](N)CCCCN.O=C(O)C(F)(F)F.O=C(O)C(F)(F)F | 1.6 | 54 | 3 | 4 | 14.2 | 5.8 | 3.5 | 2.6 | 2.5 | – | – | – | – | – | – | – | –
CCN(Cc1c2ccccc2c(Cl)c2ccccc12)C(=O)[C@@H](N)CCCCN.O=C(O)C(F)(F)F.O=C(O)C(F)(F)F | 7.2 | 118 | 4 | 25 | 11.8 | 31 | 13.6 | 21 | 11 | – | – | – | – | – | – | – | –
CCCCCCCCCCCCN(Cc1cccc2ccccc12)C(=O)[C@@H](N)CCCCN.O=C(O)C(F)(F)F.O=C(O)C(F)(F)F | 3.4 | 56 | 3.2 | 3.1 | 15.1 | 4 | 1.6 | 2.7 | 3 | – | – | – | – | – | – | – | –
CCCCCCCCCCN(Cc1c2ccccc2c(Cl)c2ccccc12)C(=O)[C@@H](N)CCCCN.O=C(O)C(F)(F)F.O=C(O)C(F)(F)F | 5.6 | 71 | 11 | 26 | 15.6 | 7.6 | 4.9 | 4.6 | 7.1 | – | – | – | – | – | – | – | –
CCCCN(Cc1ccccc1)C(=O)[C@@H](N)CCCCN.O=C(O)C(F)(F)F.O=C(O)C(F)(F)F | – | > 1000 | > 100 | > 100 | 9.4 | > 100 | > 100 | > 100 | > 100 | – | – | – | – | – | – | – | –
CCCCN(Cc1cccc2ccccc12)C(=O)[C@@H](N)CCCCN.O=C(O)C(F)(F)F.O=C(O)C(F)(F)F | > 100 | > 1000 | > 100 | > 100 | 10.8 | > 100 | > 100 | > 100 | > 100 | – | – | – | – | – | – | – | –
CN[C@H](CC(C)C)C(=O)N[C@H]1C(=O)N[C@@H](CC(N)=O)C(=O)N[C@H]2C(=O)N[C@H]3C(=O)N[C@H](C(=O)N[C@H](C(=O)O)c4cc(O)cc(O)c4-c4cc3ccc4O)[C@H](O)c3ccc(c(Cl)c3)Oc3cc2cc(c3O[C@@H]2O[C@H](CO)[C@@H](O)[C@H](O)[C@H]2O[C@H]2C[C@](C)(N)[C@H](O)[C@H](C)O2)Oc2ccc(cc2Cl)[C@H]1O [VANCOMYCIN] | > 100 | – | – | – | – | – | 0.87 (≈ 0.6 µM) | 0.9 (≈ 0.621 µM) | 0.9 (≈ 0.621 µM) | – | – | – | – | – | – | – | –
CCCCCCCCCCCCCCN(Cc1ccccc1)C(=O)[C@@H](N)CCCCN.O=C(O)C(F)(F)F.O=C(O)C(F)(F)F | 2.5 | 50 | 2.8 | 3.1 | 15.8 | 4 | 2 | 2.5 | 3.1 | – | – | – | – | – | – | – | –
CCCCCCCCN(Cc1ccccc1)C(=O)[C@@H](N)CCCCN.O=C(O)C(F)(F)F.O=C(O)C(F)(F)F | > 100 | 325 | 60 | 51 | 12.1 | > 100 | 60 | > 100 | 46 | – | – | – | – | – | – | – | –
CCCCN(Cc1c2ccccc2c(Cl)c2ccccc12)C(=O)[C@@H](N)CCCCN.O=C(O)C(F)(F)F.O=C(O)C(F)(F)F | 5.3 | 91 | 1.9 | 4.8 | 12.4 | 17 | 4.5 | 6.3 | 5.3 | – | – | – | – | – | – | – | –
CCCCCCN(Cc1ccccc1)C(=O)[C@@H](N)CCCCN.O=C(O)C(F)(F)F.O=C(O)C(F)(F)F | – | > 1000 | > 100 | > 100 | 10.6 | > 100 | > 100 | > 100 | > 100 | – | – | – | – | – | – | – | –
CCCCCCCCCCN(Cc1ccccc1)C(=O)[C@@H](N)CCCCN.O=C(O)C(F)(F)F.O=C(O)C(F)(F)F | 5.8 | 95 | 4 | 6.5 | 13.4 | 31 | 6.5 | 15.7 | 5.7 | – | – | – | – | – | – | – | –
CCCCCCCCCCCCN(Cc1ccccc1)C(=O)[C@@H](N)CCCCN.O=C(O)C(F)(F)F.O=C(O)C(F)(F)F | 3.3 | 45 | 4 | 5 | 14.5 | – | 2.6 | 2.9 | 2.7 | – | – | – | – | – | – | – | –
CCCCCCCCN(Cc1c2ccccc2c(Cl)c2ccccc12)C(=O)[C@@H](N)CCCCN.O=C(O)C(F)(F)F.O=C(O)C(F)(F)F | 3 | 64 | 3.8 | 2.9 | 14.6 | 4.3 | 2.5 | 2.3 | 2.2 | 5 | – | – | – | – | – | – | –
CCCCCCCCN(Cc1cccc2ccccc12)C(=O)[C@@H](N)CCCCN.O=C(O)C(F)(F)F.O=C(O)C(F)(F)F | 7 | 60 | 5.4 | 5 | 12.9 | 13 | 5.5 | 4.4 | 6.3 | – | – | – | – | – | – | – | –
COLISTIN | – | – | – | – | – | – | – | – | – | – | > 100 | 0.4 | 0.4 | 1.2 | > 100 | 54 | 20
